Variants at the floor of the assay were thinned out.
B1: tRNA (parent)
chain: GUUCCGUUGGCGUAAUGGUAACGCGUCUCCCUCCUAAGGAGAAGACUGCGGGUUCGAGUCCCGUACGGAACG

Variants of: B1
Test: yeast fitness relative to wild type (ratio to wild type); higher = fitter; tRNA-Arg(CCU), competitive growth, 37 C, YPD
Procedure, shortened: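 Changes in genotype frequencies gave Darwinian fitness relative to wild type. Frequencies were read by 100-nucleotide paired-end sequencing of gene amplicons before and after pooled Saccharomyces cerevisiae strains, carrying tRNA-Arg(CCU) gene variants at the native locus, were competed in YPD at 37°C for 24 hours in six replicates. A genotype was kept only with ≥ 100 starting reads, and estimates < 0.5 were set to 0.5.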

Q: With GAUCCGUUGGCGUAAUGGUCACGCGUCUCCCUCCUAAGGAGAAGACUGCGGGUUCGAGUCCCGUAUGGAACG [U2A A20C C66U] as the variant, how does the yeast fitness read?
A: 0.753

Q: With GAUCCGUUGGCGUAUUGGUAACGCGUCUCCCUCCUAAGGAGAAGACUGGGGGUUCGAGUCCCGUACGGAACG [U2A A15U C49G] as the variant, how does the yeast fitness read?
A: ≤ 0.5

Q: For GAUCCGUUGGCGUAAUGGUUACGCGUCUCCCUCCCAAGGAGAAGACUGCGGGUUCGAGUCCCGUACGGAACG [U2A A20U U35C], which yeast fitness is on record?
A: ≤ 0.5

Q: For GAUCCGUUGGCGUCAUGGUGACGCGUCUCCCUCCUGAGGAGAAGACUGCGGGUCUGAGUCCCGUACGCAACG [U2A A14C A20G A36G U54C C55U G68C], which yeast fitness is on record?
A: 0.544

Q: For GAUCCGUUGGCGUAAUGGUGACGCGUCUCCCUCCUAAGGAGAAAACUGCGGGUUCGAGUCCCGUACGGAACG [U2A A20G G44A], which yeast fitness is on record?
A: 0.531

Q: For GAUCCGUUGGCGUAAUGGUCACGCGUCUCCCUCCUAAGGAGAAGACUGCGGAUUCGAGUCCCGUACGGAACG [U2A A20C G52A], which yeast fitness is on record?
A: 0.542

Q: For GAUCCGUUGGCGUAUUGGUAACGCGUCUCCCUCCUAACAAGACGACUGCGGGUUCGAGUGCCGUCCGGAACG [U2A A15U G38C G39A A43C C60G A65C], which yeast fitness is on record?
A: ≤ 0.5

Q: With GAUCCGUUGGCGUAAUGGUCACGCGUCUCCCUCCUAAGGAGAAGACUGCGGGUUCGAGUCCCGUACGAAACG [U2A A20C G68A] as the variant, how does the yeast fitness read?
A: 0.719

Q: For GAUCCGUUGGCGUCAUGGUAACGCGUCUCCCUCCUGAGGAGAAGACUGCGGGUUCGAGUCCCGUAUGGAACG [U2A A14C A36G C66U], which yeast fitness is on record?
A: 0.639

Q: With GAUCCGUUGGCGUUAUGGUCACGCGUCUCCCUCCAAACGAGAAGACUGCGGGUUCGAGUCCCGUACGGUACG [U2A A14U A20C U35A G38C A69U] as the variant, how does the yeast fitness read?
A: ≤ 0.5

Q: Which yeast fitness does the source give for GAUCCGUUGGCGUGAUGGUAACGCGUCUCCCUCCUAAGGAGAAGACUGCGGGUUCGAGUCCCGUACGGAACG [U2A A14G] here?
A: 0.891

Q: Which yeast fitness does the source give for GAUCCGUUGGCGUUAUGGUAACGCGUCUCCCUCCUAAGGACAAGACUGCGGGUUCGAGUCCCGUACGGAACG [U2A A14U G41C] here?
A: ≤ 0.5

Q: Which yeast fitness does the source give for GAUCCGUUGGCGUAGUGGUAACGCGUCUCCCUCCUAAGGAGAAGACUGCGGGUUCGAGUCCCGUACGGAACG [U2A A15G] here?
A: 0.981

Q: Which yeast fitness does the source give for GAUCCGUUGGCGUAAUGGUUACGCGUCUCCCUCCUAAGGCGAAGACUGCGGGUUCGAGUCCCGUACGGAACG [U2A A20U A40C] here?
A: 0.552

Q: With GAUCCGUUGGCGUAAUGGUCACGCGUCUCCCUCCUAAGGAGAAGACUGCGGGUUCGAGUCCUGUAGGGAACG [U2A A20C C62U C66G] as the variant, how does the yeast fitness read?
A: ≤ 0.5

Q: For GAUCCGUUGGCGUAAUGGUAUCGCGUCUUCCUCCUAAGGUGAAGACUGCGGGAUCGAGUACCGUGCGGAACG [U2A A21U C29U A40U U53A C60A A65G], which yeast fitness is on record?
A: ≤ 0.5

Q: Which yeast fitness does the source give for GAUCCGUUGGCGUAAUGGUUACGCGUCUCCCUCAUAAGGAGAAGACUGCGGGUUCGAGUCUCGUACGGAACG [U2A A20U C34A C61U] here?
A: ≤ 0.5

Q: With GAUCCGUUGGCGUAAUGGUCACGCGUCUCCCUCCUAGGGAGAAGACUGCGGAAUCGAGUCCCGUACGGAACG [U2A A20C A37G G52A U53A] as the variant, how does the yeast fitness read?
A: ≤ 0.5

Q: For GAUCCGUUGGCGUAAUGGUGACGCGUCUCCCUCCUAAGGAGAAGACUGCGGGUUCGACUCCCGUACGGAACG [U2A A20G G58C], which yeast fitness is on record?
A: 0.973

Q: With GAUCCGUUGGCGUAAUGGUAUCGCGUUCCCCUCCUAAGGAGAAGACUGCGGGUUCGAGUCCGGUACGGAACG [U2A A21U C27U U28C C62G] as the variant, how does the yeast fitness read?
A: ≤ 0.5

Q: With GAUCCGUUGGCGUAGCGGUCUCGCGCCUCCCUCCUAAGGAGAAGACUGCGGGUUCGAGUCCCGUACGGAACG [U2A A15G U16C A20C A21U U26C] as the variant, how does the yeast fitness read?
A: 0.583

Q: Which yeast fitness does the source give for GAUCCGUUGGCGUAAUGGUAGCGCGUUUCCCUCCUAAGGAGAAGACUGCGGGUUCGAGUCCCGUACGGAACG [U2A A21G C27U] here?
A: 0.693

Q: Which yeast fitness does the source give for GAUCCGUUGGCGUAAUGGUAGCGCGUCUUCCUCCUAAGGUGAAGACUGCGGGUUCGAGUCCCGUACGGAACG [U2A A21G C29U A40U] here?
A: 0.57

Q: For GAUCCGUUGGCGUAAUGGUAACGCGUCUCCCUCCUAAGGAGAAGACUGCGGGUUCGAGUCCCGUACGGAACG [U2A], which yeast fitness is on record?
A: 0.988

Q: For GAUCCGUUGGCGUAAUGGUCACGCGUCUCCCUACUAAGGAGAAGACUGCGGGUUUGAGUCCCGUACGGAACG [U2A A20C C33A C55U], which yeast fitness is on record?
A: ≤ 0.5

Q: For GAUCCGUUGGCGUAAUGGUACCGGGUCUCCCACCUAAGGAGCAGACUGCGGGUUCGAGUCCCGUUCGGAACG [U2A A21C C24G U32A A42C A65U], which yeast fitness is on record?
A: ≤ 0.5

Q: With GAUCCGUUGGCGUAAUGGUAGCGCGUCUCCCUCCUAAGGAGAACACUGCGGGUUCGAGGCCCGUACGGAACG [U2A A21G G44C U59G] as the variant, how does the yeast fitness read?
A: ≤ 0.5

Q: Which yeast fitness does the source give for GAUCCGUUGGCGUAAUGGUGACGCGUCUUCCUACUAAGGAGAAGACUGCGGGUUAGAGUGCCGUACGGAACG [U2A A20G C29U C33A C55A C60G] here?
A: ≤ 0.5

Q: With GAUCCGUUGGCGUAAUGGUUACGCGUCUCCCUCCUAAGGAGAAGACUGCGGGUUCGAGUCCCGUACGGAACG [U2A A20U] as the variant, how does the yeast fitness read?
A: 0.732

Q: Which yeast fitness does the source give for GAUCCGUUGGCGUAAUGGUAGCGCGUCUCCCUCCUAAGGAGAAGAGUGCGGGUCCGAGUCCCGUACGGAACG [U2A A21G C46G U54C] here?
A: ≤ 0.5

Q: For GAUCCGUUGGCGUCAUGGUAACGCGUCUCUCUCGUAAGGAGAAGACUGCGGGUUCGACUCCCGUACGGAACG [U2A A14C C30U C34G G58C], which yeast fitness is on record?
A: ≤ 0.5

Q: With GAUCCGUUGGCGUAAUGGUAGCGCGUCUCCCUCCUAAGCAGAAGACUGCGGGUUCGAGUCCCGUACGGCACG [U2A A21G G39C A69C] as the variant, how does the yeast fitness read?
A: ≤ 0.5

Q: For GAUCCGUUGGCGUAUAGGUAACGCGUCUCCCUCCUAAGGAGAAGACUGCGGGUUCGAGUUCGGUCCGGUACG [U2A A15U U16A C60U C62G A65C A69U], which yeast fitness is on record?
A: ≤ 0.5

Q: For GAUCCGUUGGCGUAAUGGUAGCGCGUCUCCCUCCUGAGGAGAACACUGCGGGUUCGAGGCCCGUACGGAACG [U2A A21G A36G G44C U59G], which yeast fitness is on record?
A: ≤ 0.5

Q: Which yeast fitness does the source give for GAUCCGUUGGCGUAGUGGUAACGUGUCUCCCUCCUAAGGAGAAGACUGCGGGUCCGAGUCCCGUACGGAACG [U2A A15G C24U U54C] here?
A: 0.726

Q: Which yeast fitness does the source give for GAUCCGUUGGCGUCAUGGUAACGCGUCUCUCUCGUAAGGAGAAGACUGCGGGUUCGAGUCCCAUACGGAACG [U2A A14C C30U C34G G63A] here?
A: 0.574

Q: For GAUCCGUUGGCGUACUGGUAACGCGUCUCCCUCCUAAGGAGAAGACUGCGGGUUCGACUCCCGUACGGUACG [U2A A15C G58C A69U], which yeast fitness is on record?
A: ≤ 0.5

Q: Which yeast fitness does the source give for GAUCCGUUGGCGUAAUGGUAGCGAGUCUCCCUCCUAAGGAGAAGACUGCGGGUUCGAGUCCCGUACGGAACG [U2A A21G C24A] here?
A: ≤ 0.5

— the RNAGym collection of RNA variant scans (doi:10.1126/science.aae0568)
